From ChEMBL document CHEMBL5653605, “Reduced VEGF production, angiogenesis, and vascular regrowth contribute to the antitumor properties of dual mTORC1/mTORC2 inhibitors” (Cancer Res, 2011)
pIC50: −log10 of the molar value. The source made the active and inactive calls.

What was measured:
[1] = tested on: Pancreatic islet cell carcinoma; assay: Additive antitumor activity in pancreatic islet cell carcinoma in RIP-Tag2 mouse assessed as reduction in proliferation by measuring reduction in phospho-histone H3 level at 100 mg/kg, po qd administered via gavage for 4 days in presence of OXA-01 by immunohistochemistry analysis; type: functional, organism-based; conditions: time 4.0 day
Procedure, shortened: (§1)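 Perfusion-fixed tumor sections (60–80 µm) stained for phospho-histone H3 (proliferation) or activated caspase-3 (apoptosis) and quantified from confocal images. 3–8 mice/group; ANOVA, Fisher PLSD.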

[2] = tested on: Pancreatic islet cell carcinoma; assay: Antivascular activity in pancreatic islet cell carcinoma in RIP-Tag2 mouse assessed as reduction in intratumoral hemorrhage by measuring reduction in TER-119 immunoreactivity at 200 mg/kg, po qd administered via gavage for 7 days followed by cessation and measured after 4 days by confocal microscopic analysis relative to control; type: functional; parameters: scale not given: the % may be the effect or the level left; conditions: time 7 day
Procedure, shortened: (§2)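 Regrowth design in 10-week-old RIP-Tag2 mice: OSI-930 200 mg/kg gavage QD for 7 days, then 4 days of vehicle, 75 mg/kg gavage BID, or 20 mg/kg ip QD; controls received vehicle for 11 days. Perfusion-fixed sections stained for CD31 for vessel density or for the erythrocyte marker TER-119, quantified by confocal microscopy. 3–8 mice/group; ANOVA, Fisher PLSD.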

[3] = tested on: Pancreatic islet cell carcinoma; assay: Antivascular activity in pancreatic islet cell carcinoma in RIP-Tag2 mouse assessed as reduction in intratumoral hemorrhage by measuring reduction in TER-119 immunoreactivity at 200 mg/kg, po qd administered via gavage and measured after 7 days by confocal microscopic analysis relative to control; type: functional; parameters: scale not given: the % may be the effect or the level left; conditions: time 7 day; procedure, shortened: as §2
[4] = target: Vascular endothelial growth factor receptor 2 (Homo sapiens, UniProt P35968)
[5] = tested on: Pancreatic islet cell carcinoma; assay: Antivascular activity against pancreatic islet cell carcinoma in RIP-Tag2 mouse assessed as reduction in CD31-positive tumor blood vessels at 200 mg/kg, po qd administered via gavage and measured after 7 days by immunohistochemical staining based fluorescence microscopic analysis relative to control; type: functional; parameters: scale not given: the % may be the effect or the level left; conditions: time 7 day
Procedure, shortened: (§3)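 For 7 days, RIP-Tag2 mice, 9–10 weeks old, received 75 mg/kg gavage BID, 200 mg/kg gavage QD, or 20 mg/kg ip QD. Perfusion-fixed tumors cut at 60–80 µm and stained for CD31 and type IV collagen basement membrane. Vessel area density from fluorescence images with threshold 30–50; sprouts and empty basement membrane sleeves examined by confocal microscopy. 3–8 mice/group; ANOVA, Fisher PLSD.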

[6] = tested on: Pancreatic islet cell carcinoma; assay: Antivascular activity against pancreatic islet cell carcinoma in RIP-Tag2 mouse assessed as reduction in vascular sprouts at 200 mg/kg, po qd administered via gavage and measured after 7 days by immunohistochemical staining based fluorescence microscopic analysis relative to control; type: functional; parameters: scale not given: the % may be the effect or the level left; conditions: time 7 day; procedure, shortened: as §3
[7] = tested on: Pancreatic islet cell carcinoma; assay: Additive antitumor activity in pancreatic islet cell carcinoma in RIP-Tag2 mouse assessed as induction of apoptosis by measuring increase in activated caspase-3 level at 100 mg/kg, po qd administered via gavage for 4 days in presence of OXA-01 by immunohistochemistry analysis relative to control; type: functional; conditions: time 4 day; procedure, shortened: as §1
[8] = tested on: Pancreatic islet cell carcinoma; assay: Antitumor activity in pancreatic islet cell carcinoma in RIP-Tag2 mouse assessed as induction of apoptosis by measuring increase in activated caspase-3 level at 100 mg/kg, po qd administered via gavage for 4 days in presence of rapamycin by immunohistochemistry analysis; type: functional, organism-based; conditions: time 4.0 day; procedure, shortened: as §1
[9] = tested on: Pancreatic islet cell carcinoma; assay: Antivascular activity against pancreatic islet cell carcinoma in RIP-Tag2 mouse assessed as appearance of empty basement membrane sleeves at 200 mg/kg, po qd administered via gavage and measured after 7 days by immunohistochemical staining based fluorescence microscopic analysis; type: functional, organism-based; conditions: time 7.0 day; procedure, shortened: as §3
Mus musculus [10] = assay: In vivo inhibition of S6 phosphorylation at 235/236 residues in nu/nu CD-1 mouse xenografted with human GEO cells at 20 mg/kg administered for 12 days and measured 2 to 24 hrs post last dose by Western blot analysis; type: functional, organism-based; conditions: time 290-312 hrs
Procedure, shortened: (§4)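 GEO s.c. xenografts in nu/nu CD-1 mice; 20 mg/kg for 12 days; tumors snap-frozen at 2, 8, 24 h, lysed in Triton X-100/HEPES pH 7.4 buffer with phosphatase inhibitors; phospho and total 4E-BP1 (37/46) or S6 (235/236) by Western blot; n=2.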

[11] = tested on: Pancreatic islet cell carcinoma; assay: Antitumor activity against pancreatic islet cell carcinoma in RIP-Tag2 mouse assessed as reduction in VEGF-A expression at 20 mg/kg, ip qd measured after 7 days by immunoprecipitation based densitometric analysis; type: functional, organism-based; conditions: time 7.0 day
Procedure, shortened: (§5)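 VEGF in tumor lysates from treated RIP-Tag2 mice (9–10 weeks old at start; 75 mg/kg gavage BID or 20 mg/kg ip QD) measured with mouse angiogenesis antibody arrays, read as pixel density. 3–8 mice/group, SEM; ANOVA with Fisher PLSD.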

[12] = target: Eukaryotic translation initiation factor 4E-binding protein 1 (Homo sapiens) (UniProt Q13541); assay: Inhibition of 4E-BP1 phosphorylation at Ser 37/46 residues in serum deprived/insulin stimulated human OVCAR-3 cells harboring PTEN and wild type PI3K at 0.001 to 10 uM preincubated for 2 hrs followed by insulin stimulation and measured immediately by Western blot analysis; type: cell-based; conditions: dose 0.001-10 µM
[13] = tested on: Pancreatic islet cell carcinoma; assay: Antitumor activity in pancreatic islet cell carcinoma in RIP-Tag2 mouse assessed as induction of apoptosis by measuring increase in activated caspase-3 level at 20 mg/kg, ip qd […] for 4 days in presence of OSI-930 by immunohistochemistry analysis; type: functional, organism-based; conditions: time 4.0 day; procedure, shortened: as §1
[14] = tested on: Pancreatic islet cell carcinoma; assay: Antivascular activity against pancreatic islet cell carcinoma in RIP-Tag2 mouse assessed as reduction in vascular sprouts at 20 mg/kg, ip qd measured after 7 days by immunohistochemical staining based fluorescence microscopic analysis relative to control; type: functional; parameters: scale not given: the % may be the effect or the level left; conditions: time 7 day; procedure, shortened: as §3
Mus musculus [15] = assay: In vivo inhibition of S6K phosphorylation in RIP-Tag2 mouse with pancreatic islet cell carcinoma 20 mg/kg, ip qd measured after 7 days by immunohistochemistry analysis; type: functional, organism-based; conditions: time 7.0 day
Procedure, shortened: (§6)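 RIP-Tag2 mice, 9–10 weeks old, given 20 mg/kg QD ip for 7 days; perfusion-fixed, 60–80 µm tumor sections immunostained for phospho-4E-BP1, phospho-Akt or phospho-S6K together with CD31; fluorescence/confocal imaging; 3–8 mice per group.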

OVCAR-3 [16] = assay: Inhibition of S6K phosphorylation at 235/236 residues in serum deprived/insulin stimulated human OVCAR-3 cells harboring PTEN and wild type PI3K at 0.001 to 10 uM preincubated for 2 hrs followed by insulin stimulation and measured immediately by Western blot analysis; type: cell-based; conditions: dose 0.001-10 µM
[17] = target: RAC-alpha serine/threonine-protein kinase (Homo sapiens) (UniProt P31749); assay: Inhibition of AKT phosphorylation at Ser 473 site in serum deprived/insulin stimulated human OVCAR-3 cells harboring PTEN and wild type PI3K at 0.001 to 10 uM preincubated for 2 hrs followed by insulin stimulation and measured immediately by Western blot analysis; type: cell-based; conditions: dose 0.001-10 µM
[18] = tested on: Pancreatic islet cell carcinoma; assay: Antitumor activity against pancreatic islet cell carcinoma in RIP-Tag2 mouse assessed as reduction in VEGF production by measuring reduction in tumor cell associated fluorescence intensity at 20 mg/kg, ip qd measured after 7 days by immunohistochemical staining based confocal microscopic analysis relative to control; type: functional; parameters: scale not given: the % may be the effect or the level left; conditions: time 7 day
Procedure, shortened: (§7)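 Treatment began in RIP-Tag2 mice at 9–10 weeks: 75 mg/kg gavage BID for 1, 4 or 7 days, or 20 mg/kg ip QD for 7 days; vehicle Labrifil or water. Tissue fixed by vascular perfusion and 60–80 µm sections stained for VEGF with CD31. VEGF fluorescence intensity measured over whole tumor, tumor cells, or tumor vessels. 3–8 mice/group; ANOVA, Fisher PLSD.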

[19] = tested on: Pancreatic islet cell carcinoma; assay: Antivascular activity in pancreatic islet cell carcinoma in RIP-Tag2 mouse assessed as reduction in intratumoral hemorrhage by measuring reduction in TER-119 immunoreactivity at 20 mg/kg, ip qd pretreated with OSI-930 for 7 days at 200 mg/kg, po followed by compound administration and measured after 4 days by confocal microscopic analysis relative to control; type: functional; parameters: scale not given: the % may be the effect or the level left; conditions: time 4 day; procedure, shortened: as §2
[20] = tested on: Pancreatic islet cell carcinoma; assay: Antivascular activity against pancreatic islet cell carcinoma in RIP-Tag2 mouse assessed as reduction in CD31-positive tumor blood vessels at 20 mg/kg, ip qd measured after 7 days by immunohistochemical staining based fluorescence microscopic analysis; type: functional, organism-based; conditions: time 7.0 day; procedure, shortened: as §3
Mus musculus [21] = assay: In vivo inhibition of 4E-BP1 phosphorylation at Ser37/46 residues in nu/nu CD-1 mouse xenografted with human GEO cells at 20 mg/kg administered for 12 days and measured 2 to 24 hrs post last dose by Western blot analysis; type: functional, organism-based; conditions: time 290-312 hrs; procedure, shortened: as §4
[22] = tested on: Pancreatic islet cell carcinoma; assay: Antitumor activity against pancreatic islet cell carcinoma in RIP-Tag2 mouse assessed as reduction in VEGF-B expression at 20 mg/kg, ip qd measured after 7 days by immunoprecipitation based densitometric analysis; type: functional, organism-based; conditions: time 7.0 day; procedure, shortened: as §5
[23] = target: Proline-rich AKT1 substrate 1 (Homo sapiens) (UniProt Q96B36); assay: Inhibition of PRAS40 phosphorylation at Ser 246 residue in serum deprived/insulin stimulated human OVCAR-3 cells harboring PTEN and wild type PI3K at 0.001 to 10 uM preincubated for 2 hrs followed by insulin stimulation and measured immediately by Western blot analysis; type: cell-based; conditions: dose 0.001-10 µM
[24] = tested on: Pancreatic islet cell carcinoma; assay: Antitumor activity against pancreatic islet cell carcinoma in RIP-Tag2 mouse assessed as reduction in VEGF production by measuring reduction in tumor vessels associated fluorescence intensity at 20 mg/kg, ip qd measured after 7 days by immunohistochemical staining based confocal microscopic analysis relative to control; type: functional; parameters: scale not given: the % may be the effect or the level left; conditions: time 7 day; procedure, shortened: as §7
Mus musculus [25] = assay: In vivo inhibition of 4E-BP1 phosphorylation in RIP-Tag2 mouse with pancreatic islet cell carcinoma 20 mg/kg, ip qd measured after 7 days by immunohistochemistry; type: functional, organism-based; conditions: time 7.0 day; procedure, shortened: as §6
Mus musculus [26] = assay: In vivo inhibition of AKT phosphorylation in RIP-Tag2 mouse with pancreatic islet cell carcinoma 20 mg/kg, ip qd measured after 7 days by immunohistochemistry; type: functional, organism-based; conditions: time 7.0 day; procedure, shortened: as §6
[27] = tested on: Pancreatic islet cell carcinoma; assay: Antitumor activity against pancreatic islet cell carcinoma in RIP-Tag2 mouse assessed as reduction in VEGF production by measuring reduction in fluorescence in entire tumor at 20 mg/kg, ip qd measured after 7 days by immunohistochemical staining based confocal microscopic analysis relative to control; type: functional; parameters: scale not given: the % may be the effect or the level left; conditions: time 7 day; procedure, shortened: as §7
OVCAR-3 [28] = assay: Inhibition of S6K at […] residues in serum deprived/insulin stimulated human OVCAR-3 cells harboring PTEN and wild type PI3K assessed as inhibition of s6 substrate phosphorylation at […] residue at 0.001 to 10 uM preincubated for 2 hrs followed by insulin stimulation and measured immediately by Western blot analysis; type: cell-based; conditions: dose 0.001-10 µM
[29] = tested on: Pancreatic islet cell carcinoma; assay: Antivascular activity against pancreatic islet cell carcinoma in RIP-Tag2 mouse assessed as appearance of empty basement membrane sleeves at 20 mg/kg, ip qd measured after 7 days by immunohistochemical staining based confocal microscopic analysis; type: functional, organism-based; conditions: time 7.0 day; procedure, shortened: as §3
[30] = tested on: Pancreatic islet cell carcinoma; assay: Antivascular activity in pancreatic islet cell carcinoma in RIP-Tag2 mouse assessed as suppression of tumor regrowth by measuring reduction in vessel density at 20 mg/kg, ip qd pretreated with OSI-930 for 7 days at 200 mg/kg, po followed by compound administration and measured after 4 days (reference value: 18%); type: functional; parameters: scale not given: the % may be the effect or the level left; conditions: time 4 day; procedure, shortened: as §2

Chain of Vascular endothelial growth factor receptor 2 (P35968 whole entry): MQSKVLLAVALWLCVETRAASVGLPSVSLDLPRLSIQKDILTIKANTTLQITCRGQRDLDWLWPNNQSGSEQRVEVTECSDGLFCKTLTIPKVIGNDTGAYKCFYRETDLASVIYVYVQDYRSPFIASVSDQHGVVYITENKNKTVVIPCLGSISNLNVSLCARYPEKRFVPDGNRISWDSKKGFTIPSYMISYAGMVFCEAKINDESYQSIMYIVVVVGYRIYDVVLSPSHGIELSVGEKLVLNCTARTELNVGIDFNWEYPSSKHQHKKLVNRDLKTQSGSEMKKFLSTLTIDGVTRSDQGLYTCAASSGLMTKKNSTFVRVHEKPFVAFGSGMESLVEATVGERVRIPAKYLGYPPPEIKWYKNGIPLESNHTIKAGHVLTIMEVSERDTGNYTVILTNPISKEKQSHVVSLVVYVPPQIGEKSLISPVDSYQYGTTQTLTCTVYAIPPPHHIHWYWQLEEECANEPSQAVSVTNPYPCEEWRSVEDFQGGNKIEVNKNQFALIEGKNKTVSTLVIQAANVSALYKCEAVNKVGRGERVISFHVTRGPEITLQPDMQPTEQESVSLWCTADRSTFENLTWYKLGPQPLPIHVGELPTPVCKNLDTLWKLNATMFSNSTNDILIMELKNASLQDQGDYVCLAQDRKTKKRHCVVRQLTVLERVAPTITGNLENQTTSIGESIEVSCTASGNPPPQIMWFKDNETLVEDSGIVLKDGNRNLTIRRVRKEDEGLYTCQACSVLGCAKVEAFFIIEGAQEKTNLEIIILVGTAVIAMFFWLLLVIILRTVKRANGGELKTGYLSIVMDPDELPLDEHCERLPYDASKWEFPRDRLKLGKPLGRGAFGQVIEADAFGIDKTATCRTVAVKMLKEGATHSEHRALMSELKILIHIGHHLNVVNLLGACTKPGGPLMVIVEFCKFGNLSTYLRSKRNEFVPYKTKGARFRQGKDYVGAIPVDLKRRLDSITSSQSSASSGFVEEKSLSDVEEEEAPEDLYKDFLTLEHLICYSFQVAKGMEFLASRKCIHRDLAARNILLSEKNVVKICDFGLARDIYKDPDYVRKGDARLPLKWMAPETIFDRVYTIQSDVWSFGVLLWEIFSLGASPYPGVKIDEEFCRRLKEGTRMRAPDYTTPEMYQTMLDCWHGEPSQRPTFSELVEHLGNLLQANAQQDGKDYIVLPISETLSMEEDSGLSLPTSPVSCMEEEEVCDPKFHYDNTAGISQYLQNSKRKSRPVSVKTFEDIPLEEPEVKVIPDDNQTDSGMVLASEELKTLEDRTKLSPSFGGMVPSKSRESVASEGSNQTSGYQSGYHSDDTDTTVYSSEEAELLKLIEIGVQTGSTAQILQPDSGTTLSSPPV
Chain of RAC-alpha serine/threonine-protein kinase (Homo sapiens) (P31749 whole entry): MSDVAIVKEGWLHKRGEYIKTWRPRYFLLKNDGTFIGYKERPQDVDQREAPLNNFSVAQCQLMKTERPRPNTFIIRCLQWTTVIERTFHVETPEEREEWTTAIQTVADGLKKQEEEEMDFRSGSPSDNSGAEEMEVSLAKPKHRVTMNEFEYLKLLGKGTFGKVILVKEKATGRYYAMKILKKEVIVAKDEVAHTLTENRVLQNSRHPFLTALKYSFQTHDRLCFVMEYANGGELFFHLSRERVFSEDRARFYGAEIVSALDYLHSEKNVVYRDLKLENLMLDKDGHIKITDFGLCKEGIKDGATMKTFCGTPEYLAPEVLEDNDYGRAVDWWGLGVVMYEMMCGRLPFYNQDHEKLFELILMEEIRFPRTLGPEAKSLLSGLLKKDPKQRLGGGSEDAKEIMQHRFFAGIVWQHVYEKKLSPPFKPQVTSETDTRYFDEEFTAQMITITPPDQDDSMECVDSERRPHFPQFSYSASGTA
Chain of Eukaryotic translation initiation factor 4E-binding protein 1 (Homo sapiens) (Q13541 whole entry): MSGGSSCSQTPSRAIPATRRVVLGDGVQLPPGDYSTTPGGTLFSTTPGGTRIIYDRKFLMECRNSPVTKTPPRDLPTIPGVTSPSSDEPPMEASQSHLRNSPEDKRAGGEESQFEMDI

SMILES: O=C(Nc1ccc(OC(F)(F)F)cc1)c1sccc1NCc1ccnc2ccccc12 [OSI-930]
- Activity [1]: Active
- Activity [2]: 28%
- Activity [3]: 72%
- pIC50 [4]: 8.05
- Activity [5]: 61%
- Activity [6]: 61%
- Activity [7]: 700%
- Activity [8]: inactive
- Activity [9]: Active

SMILES: CO[C@H]1C[C@@H]2CC[C@@H](C)[C@@](O)(O2)C(=O)C(=O)N2CCCC[C@H]2C(=O)O[C@H]([C@H](C)C[C@@H]2CC[C@@H](O)[C@H](OC)C2)CC(=O)[C@H](C)/C=C(\C)[C@@H](O)[C@@H](OC)C(=O)[C@H](C)C[C@H](C)/C=C/C=C/C=C/1C [SIROLIMUS]
- inhibition (Mus musculus [10]): Active
- Activity [11]: inactive
- inhibition [12]: inactive
- Activity [13]: inactive
- Activity [14]: 21%
- inhibition (Mus musculus [15]): Active
- inhibition (OVCAR-3 [16]): Active
- inhibition [17]: inactive
- Activity [18]: 34%
- Activity [19]: 48%
- Activity [20]: inactive
- inhibition (Mus musculus [21]): Active
- Activity [22]: inactive
- inhibition [23]: inactive
- Activity [24]: 20%
- inhibition (Mus musculus [25]): inactive
- inhibition (Mus musculus [26]): inactive
- Activity [27]: 21%
- inhibition (OVCAR-3 [28]): Active
- Activity [29]: inactive
- Activity [30]: 15%
